Each structure is given as a SMILES string.

For one data set, the system named is Mus musculus. Briefly: Toxicity in C57BL/6 mouse assessed as change in body temperature at 3 mg/kg, iv after 120 mins. Type of data set: organism-based. To be noted: in vivo, 2 h.
The target in data set [1] is T1, Liver carboxylesterase 1 (Homo sapiens, UniProt P23141).
T1 sequence (P23141 whole entry): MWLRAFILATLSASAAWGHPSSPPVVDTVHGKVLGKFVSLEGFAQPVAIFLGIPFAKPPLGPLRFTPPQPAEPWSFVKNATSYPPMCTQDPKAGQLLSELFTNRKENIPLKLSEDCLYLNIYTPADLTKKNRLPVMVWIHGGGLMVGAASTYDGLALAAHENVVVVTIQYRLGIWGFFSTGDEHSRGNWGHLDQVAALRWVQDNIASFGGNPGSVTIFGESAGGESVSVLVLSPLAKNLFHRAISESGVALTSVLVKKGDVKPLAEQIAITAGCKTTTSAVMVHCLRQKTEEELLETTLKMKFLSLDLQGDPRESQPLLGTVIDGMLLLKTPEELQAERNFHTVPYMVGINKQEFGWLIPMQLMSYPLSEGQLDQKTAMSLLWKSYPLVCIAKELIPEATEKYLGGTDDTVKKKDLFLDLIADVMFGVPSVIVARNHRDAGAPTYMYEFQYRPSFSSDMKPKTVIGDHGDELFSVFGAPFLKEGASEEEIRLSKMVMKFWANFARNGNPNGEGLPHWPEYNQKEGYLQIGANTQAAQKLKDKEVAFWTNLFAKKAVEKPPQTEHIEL
In words: Drug metabolism assessed as recombinant human CE1-mediated compound hydrolysis by measuring rate constant at 50 uM up to 60 mins by LC-UV analysis. Type of data set: ADME. As to conditions: 1 h.

Data set [2] is described as follows: Drug metabolism in human liver microsomes assessed as sulfate conjugate formation at 50 uM in presence of UDPGA after 60 mins by LC-ESI-MS analysis. Type of data set: ADME, microsome. As to conditions: 1 h. On the technique in general: Microsomes from liver hold many membrane-bound enzymes, among them those of drug oxidation.
The target in data set [3] is T2, Liver carboxylesterase 1 (CE1) (Homo sapiens, UniProt P23141).
T2 sequence (P23141 whole entry): T1 sequence (P23141 whole entry)
In words: Drug metabolism assessed as recombinant human CE1-mediated compound hydrolysis by measuring compound half life at 50 uM up to 60 mins by LC-UV analysis. Type of data set: ADME.

The target of data set [4] is T3, Cocaine esterase (Homo sapiens, UniProt O00748).
T3 sequence (O00748 whole entry): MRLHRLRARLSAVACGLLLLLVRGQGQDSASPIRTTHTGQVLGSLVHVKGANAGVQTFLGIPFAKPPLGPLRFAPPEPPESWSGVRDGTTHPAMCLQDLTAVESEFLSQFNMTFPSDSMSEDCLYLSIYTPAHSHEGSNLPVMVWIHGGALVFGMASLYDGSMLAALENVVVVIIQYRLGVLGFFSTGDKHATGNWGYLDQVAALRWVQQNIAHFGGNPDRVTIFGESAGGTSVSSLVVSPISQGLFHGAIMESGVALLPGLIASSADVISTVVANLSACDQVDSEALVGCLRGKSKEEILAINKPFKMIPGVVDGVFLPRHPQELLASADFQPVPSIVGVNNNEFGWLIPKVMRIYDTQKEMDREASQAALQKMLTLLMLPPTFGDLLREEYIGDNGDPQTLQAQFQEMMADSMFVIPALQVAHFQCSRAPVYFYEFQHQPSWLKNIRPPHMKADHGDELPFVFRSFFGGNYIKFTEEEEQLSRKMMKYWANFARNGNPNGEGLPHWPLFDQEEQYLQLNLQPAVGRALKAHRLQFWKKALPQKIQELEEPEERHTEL
Briefly: Drug metabolism assessed as recombinant human CE2-mediated compound hydrolysis by measuring rate constant at 50 uM up to 60 mins by LC-UV analysis. Type of data set: ADME. To be noted: 1 h.

A short description of data set [5]: Drug metabolism in human liver microsomes assessed as glucuronide metabolite formation at 50 uM in presence of UDPGA after 60 mins by LC-ESI-MS analysis. Type of data set: ADME, microsome. To be noted: 1 h.
In data set [6] the target is T4, Cocaine esterase (CE2) (Homo sapiens, UniProt O00748).
T4 sequence (O00748 whole entry): T3 sequence (O00748 whole entry)
In words: Drug metabolism assessed as recombinant human CE2-mediated compound hydrolysis by measuring compound half life at 50 uM up to 60 mins by LC-UV analysis. Type of data set: ADME.

A short description of data set [7]: Drug metabolism in human liver S9 fraction assessed as residual substrate levels at 50 uM up to 60 mins by HPLC-UV analysis. Type of data set: ADME, subcellular. To be noted: read-out: Stability.
The target in data set [8] is T5, Transient receptor potential cation channel subfamily V member 1 (Homo sapiens, UniProt Q8NER1). Briefly: Agonist activity at TRPV1 (unknown origin) expressed in human SH-SY5Y cells assessed as increase in calcium influx at 1 uM after 25 mins by Fluo-4 NW dye-based fluorescence assay relative to capsaicin.
T5 sequence (Q8NER1 whole entry): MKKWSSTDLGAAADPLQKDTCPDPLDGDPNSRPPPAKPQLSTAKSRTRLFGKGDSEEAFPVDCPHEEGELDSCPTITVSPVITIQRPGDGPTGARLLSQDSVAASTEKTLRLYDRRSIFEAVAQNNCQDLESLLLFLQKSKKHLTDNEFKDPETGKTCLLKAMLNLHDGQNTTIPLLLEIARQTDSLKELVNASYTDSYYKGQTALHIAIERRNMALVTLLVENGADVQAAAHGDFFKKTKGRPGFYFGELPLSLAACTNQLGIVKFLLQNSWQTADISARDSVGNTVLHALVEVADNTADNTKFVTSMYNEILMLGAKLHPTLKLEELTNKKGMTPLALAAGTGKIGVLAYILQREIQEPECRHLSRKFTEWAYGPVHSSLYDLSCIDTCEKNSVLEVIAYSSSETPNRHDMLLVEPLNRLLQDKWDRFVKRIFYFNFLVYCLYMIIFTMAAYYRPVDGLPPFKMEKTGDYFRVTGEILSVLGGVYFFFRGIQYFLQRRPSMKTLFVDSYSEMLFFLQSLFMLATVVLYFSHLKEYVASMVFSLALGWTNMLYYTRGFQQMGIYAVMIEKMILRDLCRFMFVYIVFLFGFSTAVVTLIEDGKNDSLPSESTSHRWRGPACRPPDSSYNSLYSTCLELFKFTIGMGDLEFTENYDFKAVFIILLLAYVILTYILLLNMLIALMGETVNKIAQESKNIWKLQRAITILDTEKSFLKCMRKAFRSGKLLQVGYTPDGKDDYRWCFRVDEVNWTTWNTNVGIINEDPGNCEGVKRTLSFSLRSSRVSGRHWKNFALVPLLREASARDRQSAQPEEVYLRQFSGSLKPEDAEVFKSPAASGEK
Data set [9] in a line: Drug metabolism in human plasma assessed as residual substrate levels at 100 uM up to 20 mins by HPLC-UV analysis. Type of data set: ADME, cell-free. To be noted: read-out: Stability.
Data set [10] is described as follows: Drug metabolism in human fibroblast cells assessed as residual substrate levels at 50 uM up to 120 mins by HPLC-UV analysis. Type of data set: ADME, cell-based. As to conditions: read-out: Stability.
Data set [11] concerns the target T2, Liver carboxylesterase 1 (CE1). In words: Drug metabolism assessed as recombinant human CE1-mediated compound hydrolysis by measuring compound intrinsic clearance at 50 uM up to 60 mins by LC-UV analysis. Type of data set: ADME.
Data set [12] in a line: Drug metabolism in human liver cytosol assessed as glucuronide metabolite formation at 50 uM in presence of UDPGA after 60 mins by LC-ESI-MS analysis. Type of data set: ADME, subcellular. As to conditions: 1 h.
Data set [13] can be described thus: Drug metabolism in human keratinocytes assessed as residual substrate levels at 50 uM up to 120 mins by HPLC-UV analysis. Type of data set: ADME, cell-based, Keratinocyte. As to conditions: read-out: Stability.
Data set [14] can be described thus: Drug metabolism in human liver cytosol assessed as sulfate conjugate formation at 50 uM in presence of UDPGA after 60 mins by LC-ESI-MS analysis. Type of data set: ADME, subcellular. As to conditions: 1 h.
The target in data set [15] is T5, Transient receptor potential cation channel subfamily V member 1. Briefly: Agonist activity at TRPV1 (unknown origin) expressed in human SH-SY5Y cells assessed as increase in calcium influx after 25 mins by Fluo-4 NW dye-based fluorescence assay. Type of data set: cell-based.
Data set [16] in a line: Drug metabolism in human HaCaT cells assessed as residual substrate levels at 25 uM up to 240 mins by HPLC-UV analysis. Type of data set: ADME, cell-based. As to conditions: read-out: Stability.
The target of data set [17] is T3, Cocaine esterase. Briefly: Drug metabolism assessed as recombinant human CE2-mediated compound hydrolysis by measuring rate constant at 50 uM up to 30 mins by LC-UV analysis. Type of data set: ADME. To be noted: 0.5 h. In short, it runs like this: (§1)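 Recombinant human carboxylesterase isoforms 1 and 2 were each incubated with the test ester. Hydrolysis was followed by HPLC-UV, tracking the disappearance of the substrate over incubation time relative to the initial amount. Chromatograms were also checked for peaks of the expected hydrolysis metabolites.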

Data set [18] concerns the target T2, Liver carboxylesterase 1 (CE1). In words: Drug metabolism assessed as recombinant human CE1-mediated compound hydrolysis by measuring compound half life at 50 uM up to 30 mins by LC-UV analysis. Type of data set: ADME. In short, it runs like this:
as §1

Data set [19] deals with T4, Cocaine esterase (CE2). In words: Drug metabolism assessed as recombinant human CE2-mediated compound hydrolysis by measuring compound half life at 50 uM up to 30 mins by LC-UV analysis. Type of data set: ADME. The method, boiled down:
as §1

Data set [20] concerns the target T1, Liver carboxylesterase 1. In words: Drug metabolism assessed as recombinant human CE1-mediated compound hydrolysis by measuring rate constant at 50 uM up to 30 mins by LC-UV analysis. Type of data set: ADME. As to conditions: 0.5 h. The method, boiled down:
as §1

Data set [21] addresses T5, Transient receptor potential cation channel subfamily V member 1. In words: Antagonist activity at TRPV1 (unknown origin) expressed in human SH-SY5Y cells assessed as inhibition of capsaicin-induced calcium influx at 1 uM after 25 mins by Fluo-4 NW dye-based fluorescence assay relative to capsaicin. Type of data set: cell-based.
Data set [22] shares this target. Briefly: Antagonist activity at TRPV1 (unknown origin) expressed in human SH-SY5Y cells assessed as inhibition of capsaicin-induced calcium increase after 25 mins by Fluo-4 NW dye-based fluorescence assay. Type of data set: cell-based.

Consider `CC(C)(C)c1ccc(NC(=O)N2CCN(c3ncccc3Cl)CC2)cc1`, for which the Activity entry in the data set with Mus musculus was “Toxic”.
What is called half-life is the time needed for the level to fall by half in the phase considered. For orientation: microsomal CLint means the rate of metabolic loss divided by the concentration. One may read the EC50 as the concentration needed to bring the measured effect to its halfway point. Regarding `CC(C)=CCC/C(C)=C/CC/C(C)=C/CC/C=C(\C)CC/C=C(\C)CCC(=O)OCC(=O)NCc1ccc(O)c(O)c1`, the figures for the K on Liver carboxylesterase 1 [1] and on Cocaine esterase [4] were 0.0608 min⁻¹ and 0.0497 min⁻¹, respectively. Further, the Drug metabolism entry in data set [2], in data set [5], in [12] and in data set [14] was “Metabolite_Notdetected” in each case. Also, the half-life at 50 µM in data set [3] stood at 11.4 min; at Cocaine esterase (CE2) [6], 14 min. Moreover, in data set [7], the remaining at 1 h, 50 µM came to 70.9%. Also, the Activity in data set [8] amounted to 78.4%. For the same compound, the remaining at 20 min, 100 µM in data set [9] came out at 105%. Besides, the remaining at 2 h, 50 µM in [10] came out at 59.6%; in data set [13], 70.2%. In [11], the microsomal CLint at 50 µM stood at 56 µL/min/mg. Besides, the EC50 in data set [15] came out at 40 nM. In addition, the remaining at 4 h, 25 µM in data set [16] is 97.9%.
With `CCCCCCCCCCCC(=O)OCC(=O)NCc1ccc(O)c(OC)c1`, the Drug metabolism entry in [2], in data set [5], in data set [12] and in data set [14] was “Metabolite_Notdetected” throughout. Also, the figures for the K on Cocaine esterase [17] and at Liver carboxylesterase 1 [20] were 0.0376 min⁻¹ and 0.0465 min⁻¹, respectively. In addition, the half-life at 50 µM in data set [18] was 14.9 min; at Cocaine esterase (CE2) [19], 18.6 min. The remaining at 1 h, 50 µM in data set [7] is 0%. Moreover, the Activity in [8] is 65.1%. Moreover, the remaining at 20 min, 100 µM in data set [9] worked out at 89.6%. Also, the figures for the remaining at 2 h, 50 µM in data set [10] and in data set [13] were 19.5% and 22.2%, respectively. Besides, the EC50 in data set [15] amounted to 370 nM. Moreover, the remaining at 4 h, 25 µM in data set [16] was found to be 84.5%.
What is called inhibition is the percentage by which the read-out fell short of the control. As usually defined, the IC50 is the concentration that gives 50% inhibition. In the case of `COc1cc(CNC(=O)COC(=O)/C=C(\C)CCC=C(C)C)c(I)cc1O`, in data set [21], the inhibition was determined as 90.1%. Further, the figures for the K at Liver carboxylesterase 1 [1] and at Cocaine esterase [4] were 0.0129 min⁻¹ and 0.0877 min⁻¹, respectively. Also, the Drug metabolism entry in [2], in data set [5], in [12] and in [14] was “Metabolite_Notdetected” in each case. For the same compound, the figures for the half-life at 50 µM (in data set [3]; on Cocaine esterase (CE2) [6]) were 53.8 min and 7.9 min, respectively. The remaining at 1 h, 50 µM in [7] was 50.1%. Besides, in [9], the remaining at 20 min, 100 µM stood at 100%. Besides, the remaining at 2 h, 50 µM in data set [10] came out at 100%; in data set [13], 104%. Further, in data set [11], the microsomal CLint at 50 µM is 13 µL/min/mg. In [16], the remaining at 4 h, 25 µM was 99.5%. Moreover, the IC50 in [22] was determined as 90 nM.

(Values after ChEMBL document CHEMBL4219255, “Targeting Transient Receptor Potential Vanilloid 1 (TRPV1) Channel Softly: The Discovery of Passerini Adducts as a Topical Treatment for Inflammatory Skin Disorders” (J Med Chem, 2018).)
